Activity calls are given as the source filed them. No cut-off for these calls is given here.

One assay addresses T1, Caspase-3 (Homo sapiens, UniProt P42574).
T1 sequence (P42574 whole entry): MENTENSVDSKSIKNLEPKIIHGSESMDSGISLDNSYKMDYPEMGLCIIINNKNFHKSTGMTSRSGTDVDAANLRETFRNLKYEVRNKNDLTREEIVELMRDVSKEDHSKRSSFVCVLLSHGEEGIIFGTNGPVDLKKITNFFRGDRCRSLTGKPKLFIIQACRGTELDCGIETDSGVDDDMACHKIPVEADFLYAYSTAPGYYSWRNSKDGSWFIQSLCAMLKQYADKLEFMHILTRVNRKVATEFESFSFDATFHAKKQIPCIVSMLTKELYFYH
Put plainly: Inhibition of caspase 3 in human SK-N-SH cells assessed as accumulation of fluorogenic 7-amino-4-methyl coumarin by fluorometric assay. The class given is cell-based.

Assay [1] concerns the target T2, Caspase-3 (Homo sapiens) (UniProt P42574).
T2 sequence (whole entry): T1 sequence (P42574 whole entry)
The experiment in a line: Inhibition of caspase 3 in human SK-N-SH cells assessed as accumulation of fluorogenic 7-amino-4-methyl coumarin at 1 mM by fluorometric assay. The class given is cell-based. An outline of the steps:
(§1)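 Kit-based caspase-3 cleavage assay, using doxorubicin-induced apoptotic SK-N-SH cell extracts as the caspase source. The inhibitor was dissolved in DMSO and serially diluted to working concentrations, and a standard inhibitor served as control. Fluorescence was recorded across 420–460 nm, and decreases in intensity were expressed relative to apoptotic control extracts.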

For assay [2], the target named is T2, Caspase-3 (Homo sapiens). The experiment in a line: Inhibition of caspase 3 in human SK-N-SH cells assessed as accumulation of fluorogenic 7-amino-4-methyl coumarin at 10 uM by fluorometric assay. In kind it is cell-based. An outline of the steps: as §1
The target of a further assay is T3, Caspase-7 (Homo sapiens) (UniProt P55210).
T3 sequence (whole entry): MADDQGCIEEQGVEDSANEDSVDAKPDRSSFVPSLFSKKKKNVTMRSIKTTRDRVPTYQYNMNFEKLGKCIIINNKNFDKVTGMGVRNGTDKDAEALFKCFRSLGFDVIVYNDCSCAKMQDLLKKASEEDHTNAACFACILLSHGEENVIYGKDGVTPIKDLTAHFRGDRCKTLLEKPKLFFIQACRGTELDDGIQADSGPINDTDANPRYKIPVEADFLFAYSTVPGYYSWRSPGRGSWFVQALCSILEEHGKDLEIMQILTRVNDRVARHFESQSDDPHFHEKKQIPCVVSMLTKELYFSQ
Put plainly: Inhibition of caspase 7 in human SK-N-SH cells assessed as accumulation of fluorogenic 7-amino-4-methyl coumarin by fluorometric assay. The class given is cell-based.

In assay [3] the test system is SK-N-SH. Put plainly: Induction of apoptosis in human SK-N-SH cells assessed as caspase 3 activity at 5 uM by fluorescence assay. The class given is functional, cell-based. The gist of the method:
(§2)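 Human SK-N-SH neuroblastoma cells exposed to the test agent at 0.5–5 µM. Apoptosis was read as caspase-3 activity by fluorescence intensity, scanned around 420–430 nm. Values are slopes averaged from 5 experiments, each run in duplicate.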

The target in assay [4] is T2, Caspase-3 (Homo sapiens). Put plainly: Inhibition of caspase 3 in human SK-N-SH cells assessed as accumulation of fluorogenic 7-amino-4-methyl coumarin at 5 mM by fluorometric assay. In kind it is cell-based. The gist of the method: as §1
Assay [5] addresses T2, Caspase-3 (Homo sapiens). The experiment in a line: Inhibition of caspase 3 in human SK-N-SH cells assessed as accumulation of fluorogenic 7-amino-4-methyl coumarin at 0.5 uM by fluorometric assay. In kind it is cell-based. The gist of the method: as §1
For assay [6], the target named is T2, Caspase-3 (Homo sapiens). Put plainly: Inhibition of caspase 3 in human SK-N-SH cells assessed as accumulation of fluorogenic 7-amino-4-methyl coumarin at 100 uM by fluorometric assay. In kind it is cell-based. The gist of the method: as §1
The target of assay [7] is T2, Caspase-3 (Homo sapiens). Put plainly: Inhibition of caspase 3 in human SK-N-SH cells assessed as accumulation of fluorogenic 7-amino-4-methyl coumarin at 50 uM by fluorometric assay. The class given is cell-based. The gist of the method:
as §1

The target of assay [8] is T2, Caspase-3 (Homo sapiens). Put plainly: Inhibition of caspase 3 in human SK-N-SH cells assessed as decrease in fluorescence intensity-associated with accumulation of fluorogenic 7-amino-4-methyl coumarin at 5 mM by fluorometric assay relative to control. The class given is cell-based. Further details: scale not given: the % may be the effect or the level left. An outline of the steps: as §1

The subject of assay [9] is SK-N-SH. Put plainly: Inhibition of apoptosis in human SK-N-SH cells assessed as maximum fluorescence intensity at 440 nm treated at 0.5 uM by fluorescence assay. The class given is functional, cell-based. An outline of the steps: as §1
The test system of assay [10] is SK-N-SH. The experiment in a line: Induction of apoptosis in human SK-N-SH cells at 0.5 to 5 uM by fluorescence assay. In kind it is functional, cell-based. An outline of the steps:
as §2

For assay [11], the system named is SK-N-SH. The experiment in a line: Induction of apoptosis in human SK-N-SH cells assessed as caspase 3 activity at 1 uM by fluorescence assay. In kind it is functional, cell-based. The gist of the method:
as §2

In general, IC50 refers to the midpoint of a concentration-inhibition curve. In the case of `O=C1Nc2ccc(S(=O)(=O)N3CCCC3CNc3ccccc3)cc2C1=O` (centres undefined), at Caspase-3, the IC50 was found to be 31 nM.

In the case of `O=C(NCCCN1CCN(Cc2c(F)cccc2Cl)CC1)c1ccc(Cl)c(Cl)c1`, the result at Caspase-3 (Homo sapiens) [1], on Caspase-3 (Homo sapiens) [4], at Caspase-3 (Homo sapiens) [5] and in the assay with SK-N-SH [9] was Active. For the same compound, the outcome at Caspase-3 (Homo sapiens) [2], at Caspase-7 (Homo sapiens), in the assay on SK-N-SH [3], on Caspase-3 (Homo sapiens) [6] and on Caspase-3 (Homo sapiens) [7] was inactive. For the same compound, the Activity at Caspase-3 (Homo sapiens) [8] was determined as 50%.

In the case of `COc1cccc2c1C(=O)c1c(O)c3c(c(O)c1C2=O)C[C@@](O)(C(=O)CO)C[C@@H]3O[C@H]1C[C@H](N)[C@H](O)[C@H](C)O1`, the outcome with SK-N-SH [3], in the assay on SK-N-SH [10] and in the assay with SK-N-SH [11] was Active.

Values taken from ChEMBL document CHEMBL1153506, “Design, synthesis, and discovery of novel non-peptide inhibitor of Caspase-3 using ligand based and structure based virtual screening approach” (Bioorg Med Chem, 2009).
